Values after ≈ are worked out from the molar mass of the structure shown. Active and inactive are the calls of the source.

Our source for the Activity and EC50 values is ChEMBL document CHEMBL3272281, “Synthesis and structure-activity relationship studies of cytotoxic epoxide derivatives of 7-oxabicyclo[2.2.1]heptane” (J Med Chem, 1977).

In data set [1] the test system is Mus musculus. Description: Toxicity in BDF1 mouse allografted with mouse L1210 cells at 400 mg/kg. It is filed as organism-based. Also noted: dose 400 mg/kg. Particulars: in vivo. The gist of the method: (§1)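 Toxicity was recorded as lethality to BDF1 mice during the in vivo L1210 lymphoid leukemia screen. Compounds were given at 12.5, 50, 200 or 400 mg/kg.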
Data set [2] can be described thus: Cytotoxicity against human 9KB cells. The data set is classed as functional. The following applies: read-out: ED50 (the source's name). In a few lines: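 9KB cell culture assay run under the National Cancer Institute programme with compounds supplied in DMF solution. Values are ED50 in μg/ml, and ≤4 μg/ml is taken as the significance criterion.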
The test system of data set [3] is Mus musculus. Description: Toxicity in BDF1 mouse allografted with mouse L1210 cells at 200 mg/kg. Details: dose 200 mg/kg. It is filed as organism-based. Particulars: in vivo. In a few lines:
as §1

A further data set relates to L1210. Description: Antitumor activity against mouse L1210 cells allografted in BDF1 mouse. The data set is classed as functional.
In data set [4] the test system is Mus musculus. Description: Toxicity in BDF1 mouse allografted with mouse L1210 cells at 50 mg/kg. The data set is classed as organism-based. Also noted: dose 50 mg/kg. Particulars: in vivo. The gist of the method: as §1
The subject of data set [5] is Mus musculus. Description: Toxicity in BDF1 mouse allografted with mouse L1210 cells at 12.5 mg/kg. The data set is classed as organism-based. Details: dose 12.5 mg/kg. Particulars: in vivo. The gist of the method: as §1

Turning to `COC(=O)C1=C(C(=O)OC)C2CCC1C2`, the Activity result with Mus musculus [1] and with Mus musculus [3] was “Non-toxic” throughout. For the same compound, in data set [2], the EC50 was determined as 100 µg/mL (≈ 476 µM). In addition, in the data set on L1210, the result was inactive.
As for `COC(=O)C1=C(C(=O)OC)C2CCC1O2`, the Activity entry in the data set with Mus musculus [1] and with Mus musculus [3] was “Non-toxic” in each case. In addition, the EC50 in data set [2] was determined as 22 µg/mL (≈ 104 µM). In addition, the result in the data set on L1210 was inactive.
Regarding `C1CC2CC1C1OC21` (stereo not given), the Activity result in the data set on Mus musculus [1] and with Mus musculus [3] was “Non-toxic” in each case. The EC50 in data set [2] was determined as 100 µg/mL (≈ 908 µM). For the same compound, in the data set on L1210, the result was inactive.
With `COC(=O)C1=C(C(=O)OC)[C@@]2(C)O[C@H]1[C@@H]1O[C@@H]12`, the Activity entry with Mus musculus [1] is “Toxic”; in the data set with Mus musculus [3] it was “Toxic”; with Mus musculus [4], “Toxic”; with Mus musculus [5], “Non-toxic”. Further, in data set [2], the EC50 is 3 µg/mL (≈ 12.5 µM). In addition, the result in the data set on L1210 was inactive.
As to `COC(=O)C1=C(C(=O)OC)[C@H]2C[C@H]1[C@@H]1O[C@@H]12`, the results for the Activity entry in the data set with Mus musculus [1] and in the data set on Mus musculus [3] were “Toxic” and “Non-toxic”, respectively. Besides, the EC50 in data set [2] stood at 22 µg/mL (≈ 98.1 µM). Further, the outcome with L1210 was inactive.
Regarding `COC(=O)C1=C(C(=O)OC)C2(C)C=CC1O2` (stereo not given), the Activity result with Mus musculus [1] is on record as “Toxic”; with Mus musculus [3], “Toxic”; with Mus musculus [4] it was “Toxic”; in the data set on Mus musculus [5] it was “Non-toxic”. In data set [2], the EC50 was determined as 3 µg/mL (≈ 13.4 µM). Moreover, the outcome with L1210 was inactive.
As to `COC(=O)[C@@H]1[C@H](C(=O)OC)[C@@H]2C=C[C@@H]1O2`, the Activity result in the data set with Mus musculus [1] and in the data set on Mus musculus [3] was “Non-toxic” throughout. Besides, the EC50 in data set [2] is 100 µg/mL (≈ 471 µM). For the same compound, the outcome with L1210 was inactive.
`C1=CCC2OC2C1` (stereo not given): the Activity result is “Toxic” with Mus musculus [1] and “Non-toxic” in the data set with Mus musculus [3]. Besides, in data set [2], the EC50 stood at 130 µg/mL (≈ 1350 µM). Besides, the result in the data set with L1210 was inactive.
The corresponding values for `COC(=O)C1CC=CC(C)C1C(=O)OC` (stereo not given) are “Non-toxic”, “Non-toxic”, 48 µg/mL (≈ 226 µM) and “inactive”.
With `COC(=O)C1=C(C(=O)OC)[C@H]2O[C@H]1[C@@H]1O[C@@H]12`, the Activity result in the data set on Mus musculus [1] is reported as “Toxic”; in the data set with Mus musculus [3], “Toxic”; in the data set on Mus musculus [4], “Toxic”; in the data set with Mus musculus [5], “Non-toxic”. Moreover, the EC50 in data set [2] is 1.5 µg/mL (≈ 6.63 µM). Besides, in the data set on L1210, the outcome was inactive.
With `COC(=O)C1=C(C(=O)OC)C2C=CC1C2`, the Activity result with Mus musculus [1] and with Mus musculus [3] was “Non-toxic” in each case. Besides, in data set [2], the EC50 turned out to be 100 µg/mL (≈ 480 µM). In addition, the result in the data set on L1210 was inactive.
As for `COC(=O)[C@@H]1[C@H]2O[C@@H]([C@H]3O[C@H]32)[C@@H]1C(=O)OC`, the Activity entry in the data set on Mus musculus [1] and in the data set with Mus musculus [3] was “Non-toxic” each time. Further, the EC50 in data set [2] is 100 µg/mL (≈ 438 µM). In the data set with L1210, the outcome was inactive.
With `COC(=O)[C@@H]1[C@H](C(=O)OC)[C@@H]2C=C[C@@H]1C2`, the Activity entry with Mus musculus [1] and with Mus musculus [3] was “Non-toxic” throughout. Further, the EC50 in data set [2] amounted to 100 µg/mL (≈ 476 µM). The outcome with L1210 was inactive.
Regarding `COC(=O)C1CC2OC2C(C)C1C(=O)OC` (stereo not given), the Activity entry in the data set on Mus musculus [1] and in the data set on Mus musculus [3] was “Non-toxic” in each case. In addition, the EC50 in data set [2] was determined as 100 µg/mL (≈ 438 µM). Also, the outcome with L1210 was inactive.
Take `C1OCC2OC12` (stereo not given): the Activity result in the data set with Mus musculus [1] and in the data set with Mus musculus [3] was “Non-toxic” in each case. In addition, the EC50 in data set [2] came out at 100 µg/mL (≈ 1160 µM). Besides, in the data set on L1210, the outcome was inactive.
As to `COC(=O)[C@@H]1[C@H]2C[C@@H]([C@@H]3O[C@H]23)[C@@H]1C(=O)OC`, the Activity result with Mus musculus [1] and in the data set on Mus musculus [3] was “Non-toxic” each time. Further, the EC50 in data set [2] came to 100 µg/mL (≈ 442 µM). Moreover, in the data set on L1210, the result was inactive.
